According to ChEMBL document CHEMBL3352233, “N-[6-(4-butanoyl-5-methyl-1H-pyrazol-1-yl)pyridazin-3-yl]-5-chloro-1-[2-(4-methylpiperazin-1-yl)-2-oxoethyl]-1H-indole-3-carboxamide (SAR216471), a novel intravenous and oral, reversible, and directly acting P2Y12 antagonist” (J Med Chem, 2014):

Tests used:
[1] = test system: Canis familiaris; assay: Toxicity in conscious telemetered mongrel dog assessed as hemodynamic effect at 100 mg/kg, po after 24 hrs; assay type: organism-based, Canis lupus familiaris; parameters: dose 100 mg/kg, route oral; conditions: in vivo
[2] = test system: Hepatocyte; assay: Intrinsic metabolic clearance in human hepatocytes measured per 10^6 cells after 24 hrs; assay type: ADME, cell-based
How it was run: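 Human hepatocytes incubated with compound for 24 h to measure in vitro metabolism. Clearance reported in mL·h⁻¹·(10⁶ hepatocytes)⁻¹.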

[3] = test system: Canis familiaris; assay: Toxicity in conscious telemetered mongrel dog assessed as body temperature at 100 mg/kg, po after 24 hrs; assay type: organism-based, Canis lupus familiaris; parameters: dose 100 mg/kg, route oral; conditions: in vivo
[4] = test system: Rattus norvegicus; assay: Ex vivo inhibition of platelet aggregation in Sprague-Dawley rat at 0.3 mg/kg, iv after 5 mins
[5] = test system: Rattus norvegicus; assay: Toxicity in rat assessed as damaged organ at 3 mg/kg, iv after 7 days; assay type: organism-based; parameters: dose 3 mg/kg, route intravenous; conditions: in vivo, 168 h
How it was run: (§1)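 Rats are dosed daily for 7 days, orally (30 and 100 mg/kg) or iv (3 and 10 mg/kg). Target organs are examined for damage. Plasma AUC(0−24) is compared between day 1 and day 7.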

[6] = test system: Rattus norvegicus; assay: Toxicity in rat assessed as damaged organ at 10 mg/kg, iv after 7 days; assay type: organism-based; parameters: dose 10 mg/kg, route intravenous; conditions: in vivo, 168 h; how it was run: as §1
[7] = test system: Rattus norvegicus; assay: Ex vivo inhibition of platelet aggregation in Sprague-Dawley rat at 10 mg/kg, iv after 30 mins; assay type: functional; conditions: 0.5 h
How it was run: (§2)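 Male Sprague−Dawley rats (250−300 g) receive compound iv. At 30 min, under pentobarbital anesthesia, blood is taken from the abdominal aorta into 3.8% citrate (1:9). PRP is prepared at 300g for 5 min. ADP-induced aggregation is measured, using the area under the absorbance curve over 6 min, and expressed as % inhibition.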

[8] = test system: Canis familiaris; assay: Toxicity in conscious telemetered mongrel dog assessed as electrocardiographic effect at 100 mg/kg, po after 24 hrs; assay type: organism-based, Canis lupus familiaris; parameters: dose 100 mg/kg, route oral; conditions: in vivo
[9] = Metabolic stability in rat liver microsomes assessed as compound metabolism after 20 mins incubation in presence of 1 mM NADPH; assay type: ADME; conditions: liver microsomes, read-out: Drug metabolism
How it was run: (§3)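 Hepatic microsomal fractions are incubated with compound for 20 min with 1 mM NADPH. Result is reported as % metabolized, i.e. 100 minus % unchanged compound.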

[10] = Permeability across human Caco2 cells; assay type: ADME, cell-based; conditions: Caco-2, read-out: permeability
How it was run: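 Permeation is measured across a Caco2 cell monolayer and reported in 10⁻⁷ cm·s⁻¹.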

[11] = Plasma concentration in conscious telemetered mongrel dog at 100 mg/kg, po after 4 hrs; assay type: ADME, organism-based, Canis lupus familiaris; parameters: dose 100 mg/kg, route oral
[12] = Metabolic stability in mouse liver microsomes assessed as compound metabolism after 20 mins incubation in presence of 1 mM NADPH; assay type: ADME; conditions: read-out: Drug metabolism
How it was run: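 Compound incubated with mouse hepatic microsomal fractions for 20 min with 1 mM NADPH. Read-out is % metabolism, meaning 100 minus % unchanged compound.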

[13] = Metabolic stability in human liver microsomes assessed as compound metabolism after 20 mins incubation in presence of 1 mM NADPH; assay type: ADME; conditions: liver microsomes, read-out: Drug metabolism; how it was run: as §3
[14] = test system: Rattus norvegicus; assay: Ratio of AUC (0 to 24 hrs) in rat dosed as 7 day repeated administration to AUC (0 to 24 hrs) in rat administered as single dose; conditions: in vivo
[15] = test system: Rattus norvegicus; assay: Ex vivo inhibition of platelet aggregation in Sprague-Dawley rat at 1 mg/kg, iv after 30 mins; assay type: functional; conditions: 0.5 h; how it was run: as §2
[16] = test system: Rattus norvegicus; assay: Ex vivo inhibition of platelet aggregation in Sprague-Dawley rat at 10 mg/kg, po after 6 hrs; assay type: functional; conditions: Rattus norvegicus, Sprague-Dawley, po, 6 h
How it was run: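 Time-course study in Sprague−Dawley rats after a 10 mg/kg oral dose in glucose/Cremophor/glycofurol vehicle. Aortic citrated blood is sampled at intervals over the hours after dosing. PRP is prepared at 300g for 5 min. ADP-induced aggregation is measured as the 6-min absorbance AUC and reported as % inhibition.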

[17] = test system: Rattus norvegicus; assay: Ex vivo inhibition of platelet aggregation in Sprague-Dawley rat at 3 mg/kg, iv after 30 mins; assay type: functional; conditions: 0.5 h; how it was run: as §2
[18] = target: P2Y purinoceptor 12 (Homo sapiens, UniProt Q9H244); assay: Displacement of [33P]2MeS-ADP from P2Y12 receptor (unknown origin) transfected in CHO cells after 30 mins by scintillation counting analysis; assay type: cell-based
How it was run: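 P2Y12-expressing CHO cells (35 × 10³/sample) in PBS with 1 mM EDTA and 0.2% BSA are exposed to compound for 30 min. [³³P]2-MeS-ADP (0.16 nM) is then added for 15 min at 20 °C, in triplicate. Filtration separates free from bound ligand, followed by scintillation counting. Nonspecific binding uses 1 mM unlabeled ADP. IC50 comes from a four-parameter logistic fit with asymptotes fixed at 0 and 100. n = 2.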

[19] = test system: Rattus norvegicus; assay: Toxicity in rat assessed as damaged organ at 100 mg/kg, po after 7 days; assay type: organism-based; parameters: dose 100 mg/kg, route oral; conditions: in vivo, 168 h; how it was run: as §1
[20] = test system: Rattus norvegicus; assay: Ex vivo inhibition of platelet aggregation in Sprague-Dawley rat at 30 mg/kg, po after 2 hrs
[21] = test system: Rattus norvegicus; assay: Ex vivo inhibition of platelet aggregation in Sprague-Dawley rat at 0.1 mg/kg, iv after 5 mins
[22] = test system: Rattus norvegicus; assay: Ex vivo inhibition of platelet aggregation in po dosed Sprague-Dawley rat after 2 hrs; assay type: functional
How it was run: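 Oral gavage in male Sprague−Dawley rats (250−300 g, 6 per batch), vehicle 5% glucose water with 5% Cremophor and 3% glycofurol. Blood is collected 2 h after dosing from the abdominal aorta into 3.8% citrate under pentobarbital. PRP is prepared at 300g for 5 min. ADP-induced aggregation is quantified as the 6-min absorbance AUC, given as % inhibition.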

[23] = test system: Rattus norvegicus; assay: Toxicity in rat assessed as damaged organ at 30 mg/kg, po after 7 days; assay type: organism-based; parameters: dose 30 mg/kg, route oral; conditions: in vivo, 168 h; how it was run: as §1
[24] = test system: Hepatocyte; assay: Intrinsic metabolic clearance in human hepatocytes measured assessed as CYP3A4 contribution per 10^6 cells after 24 hrs; assay type: ADME, cell-based

Chain of P2Y purinoceptor 12 (Q9H244 whole entry): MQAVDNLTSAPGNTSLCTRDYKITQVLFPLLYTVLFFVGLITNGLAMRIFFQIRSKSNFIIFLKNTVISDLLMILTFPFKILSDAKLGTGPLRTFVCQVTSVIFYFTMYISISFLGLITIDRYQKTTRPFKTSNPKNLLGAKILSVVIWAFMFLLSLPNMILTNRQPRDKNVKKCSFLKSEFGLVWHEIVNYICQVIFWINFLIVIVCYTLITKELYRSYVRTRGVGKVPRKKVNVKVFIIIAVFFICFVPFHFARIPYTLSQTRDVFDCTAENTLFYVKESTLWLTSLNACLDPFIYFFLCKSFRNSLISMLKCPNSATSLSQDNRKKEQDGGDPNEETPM

For `CCCC(=O)c1cnn(-c2ccc(NC(=O)c3cn(CC(=O)N4CCN(C)CC4)c4ccc(Cl)cc34)nn2)c1C`, the Activity [1] was “Non-toxic”, the CLH [2] was 0.085 mL/h and the Activity [3] was “Non-toxic”. For the same compound, the inhibition in vivo at 0.3 mg/kg [4] was 63%, the Activity [5] was “Non-toxic” and the Activity [6] was “Non-toxic”. The inhibition in vivo at 10 mg/kg [7] was 92%, the Activity [8] was “Non-toxic” and the metabolised at 20 min [9] was 11%. It also gave a Papp [10] of 0.8 ×10⁻⁶ cm/s, a concentration at 4 h [11] of 4.2 µM and a metabolised at 20 min [12] of 4%. It also gave a metabolised at 20 min [13] of 29%, a Ratio [14] of 1.3 and an inhibition in vivo at 1 mg/kg [15] of 75%. For the same compound, the inhibition in vivo at 10 mg/kg [16] was 74%, the inhibition in vivo at 3 mg/kg [17] was 86% and the IC50 [18] was 17 nM. The Activity [19] was “Non-toxic”, the inhibition in vivo at 30 mg/kg [20] was 85% and the inhibition in vivo at 0.1 mg/kg [21] was 37%. The ED50 [22] was 2.75 mg/kg, the inhibition [22] was “Dose-dependent effect” and the Activity [23] was “Non-toxic”. The Activity [24] was 43%.
